Several values for one entry are separate records, joined by “and”; a condition that tells them apart may be missing. Equal values may be shown once.
Key:
Assay type in all cases: functional, organism-based
Mus musculus [1] = test: Tested for the concentration of HVA in striatum of mouse brain one week after four daily injections at doses of 20 mg/kg; set-up: dose 20 mg/kg
Summary of the method: (§1)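 Male CRL/CFW mice received subcutaneous injections daily for 4 days. Animals were killed 7 days after the last dose. Brains were removed rapidly, and striata were dissected, frozen on dry ice and stored at -15 °C until analysis of dopamine, DOPAC and HVA. Values are means ± standard errors for 6 mice/group.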

Mus musculus [2] = test: Tested for the concentration of HVA in striatum of mouse brain one week after four daily injections at dose of 20 mg/kg; set-up: dose 20 mg/kg; summary of the method: as §1
Mus musculus [3] = test: Tested for the concentration of dopamine in striatum of mouse brain one week after four daily injections at 20 mg/kg dose; set-up: dose 20 mg/kg; summary of the method: as §1
Mus musculus [4] = test: Tested for the concentration of DOPAC (dihydroxyphenyl-acetic acid) in striatum of mouse brain one week after four daily injections at dose of 20 mg/kg; set-up: dose 20 mg/kg; summary of the method: as §1
Mus musculus [5] = test: Tested for the concentration of HVA in striatum of mouse brain one week after four daily injections at dose of 80 mg/kg; set-up: dose 80 mg/kg; summary of the method: as §1
Mus musculus [6] = test: Tested for the concentration of DOPAC (dihydroxyphenyl-acetic acid) in striatum of mouse brain one week after four daily injections at dose of 40 mg/kg; set-up: dose 40 mg/kg; summary of the method: as §1
Mus musculus [7] = test: Tested for the concentration of dopamine in striatum of mouse brain one week after four daily injections at 40 mg/kg dose; set-up: dose 40 mg/kg; summary of the method: as §1
Mus musculus [8] = test: Tested for the concentration of HVA in striatum of mouse brain one week after four daily injections at dose of 40 mg/kg; set-up: dose 40 mg/kg; summary of the method: as §1
Mus musculus [9] = test: Tested for the concentration of dopamine in striatum of mouse brain one week after four daily injections at 80 mg/kg of the compound; set-up: dose 80 mg/kg; summary of the method: as §1
Mus musculus [10] = test: Tested for the concentration of DOPAC (dihydroxyphenyl-acetic acid) in striatum of mouse brain one week after four daily injections at dose of 80 mg/kg; set-up: dose 80 mg/kg; summary of the method: as §1
Mus musculus [11] = test: Tested for the concentration of dopamine in striatum of mouse brain one week after four daily injections at 80 mg/kg dose; set-up: dose 80 mg/kg; summary of the method: as §1
Mus musculus [12] = test: Tested for the concentration of DOPAC (dihydroxyphenyl-acetic acid) in striatum of mouse brain one week after four daily injections at a dosage of 80 mg/kg; set-up: dose 80 mg/kg; summary of the method: as §1
Mus musculus [13] = test: Tested for the concentration of HVA in striatum of mouse brain one week after four daily injections at a dosage of 80 mg/kg; set-up: dose 80 mg/kg; summary of the method: as §1

Structure (SMILES)	Concentration (Mus musculus [1]) [nM/g]	Concentration (Mus musculus [2]) [nM/g]	Concentration (Mus musculus [3])	Concentration (Mus musculus [4])	Concentration (Mus musculus [5]) [nM/g]	Concentration (Mus musculus [6]) [nM/g]	Concentration (Mus musculus [7]) [nM/g]	Concentration (Mus musculus [8]) [nM/g]	Concentration (Mus musculus [9]) [nM/g]	Concentration (Mus musculus [10]) [nM/g]	Concentration (Mus musculus [11]) [nM/g]	Concentration (Mus musculus [12]) [nM/g]	Concentration (Mus musculus [13]) [nM/g]
CCN1CC=C(c2cccc(OC)c2)CC1	5.46	6.38	62.7 nM/g and 82.1 nM/g	4.6 nM/g and 5.55 nM/g	–	–	–	–	–	–	–	–	–
COc1cccc(C2=CCN(C)CC2)c1	8.07	–	84.8 nM/g	5.09 nM/g	2.97	2.93	38.1	5.66	7.9	1.38	15.9	0.9	2.41
